# Screens from PubChem.
# The list is not random: actives were taken first. Their share in the collection is about 6.6%.
# PostGolgi yeast: phenotypic screen on post-Golgi transport, primary screen; post-Golgi transport phenotypic cell assay; inhibition, % at 10 µM; actives 0.9% (n = 98,000);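 further: yeast cells grown in 1536-well plates; yeast grown about 18 h at 30C before absorbance read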
# Ecoli tolC: growth inhibitors of E. coli tolC mutant, primary screen, strain BW25113 ΔtolC::kan, 384-well; OD615; growth inhibition, % at 10 µM (by protocol); actives 2.2% (n = 65,000); AID 573, 2007;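 active means growth inhibition at or above a cutoff equal to the mean over every tested compound plus 3 SD, cut at about 60% in these data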;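 further: growth measured after 20 h incubation at 37 °C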
#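 signal = optical density read at 615 nm | test system = E. coli ΔtolC::kan strain BW25113 | timing = 20 h compound exposure of bacteria at 37 °C | buffer or medium = LB medium plus 50 µg/mL kanamycin | compound dosing = 10 µM final, single dose | evaluation = % inhibition of E. coli growth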
# Ecoli WT expand: growth inhibitors of wild-type E. coli, primary screen, strain BW25113, expanded library, OD600; OD600 absorbance; actives 0.15% (n = 98,000); growth inhibition, % at 100 µM; AID 710, 2007;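 active means growth inhibition above about 50% at one test dose, limit read from the data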;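 further: growth measured after 20 h incubation at 37 °C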
# PostGolgi ctrl: growth inhibition of yeast control strain, primary screen, counter-screen for post-Golgi transport modulator project; actives 5% (n = 98,000); inhibition, % at 10 µM; AID 738, 2007; efflux-deficient yeast background strain, growth absorbance A615, 16 h
# Her2 expr inh: inhibitors of Her2 protein expression, primary screen, SKBR-3 cells, AlphaScreen, 66K library; Receptor tyrosine-protein kinase erbB-2 (Homo sapiens), P04626; SKBR-3 HER2 protein level, 18-24 h; active compounds read low; HER2 level % of control, % at 10 µM; actives 0.69% (n = 65,000);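 active means HER2 level under 5% of the carrier-only control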;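 further: 100% = DMSO carrier and 0% = 500 nM PU-H71 HSP90 inhibitor; lower value means stronger loss of Her2 protein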
# The depositor's hits bear a star; / = no result shown. Unless noted, no stated cut-off is given here; in the data, active means inhibition above about 30%; inactive means the rest.
SMILES,PostGolgi yeast,Ecoli tolC,Ecoli WT expand,PostGolgi ctrl,Her2 expr inh
O=c1n(Cc2ccc(Cl)cc2)c2sc3c(c2c2ncnn12)CCCC3,16,75*,-3,93*,113
Cc1nc2cc(C(F)(F)F)ccc2n1C1CCN(CC(=O)NC(C)(C)C)CC1,14,5,6,4,104
N#CC1=C(SCc2ccccc2)NC(=O)CC1c1ccc(O)cc1 (configuration not stated),-5,16,4,4,126
CCC(c1nnnn1Cc1ccco1)N1CCC(C(N)=O)CC1 (configuration not stated),15,25,4,-6,91
Cn1c(=O)oc2cc(S(=O)(=O)N3CCCC(C(=O)Nc4ccc5c(c4)OCCO5)C3)ccc21 (configuration not stated),18,16,-12,31*,102
N#C/C(C(=O)N1CCOCC1)=C1/SC(Cc2ccccc2)C(=O)N1c1ccccc1 (configuration not stated),6,15,3,-1,97
Cc1cc(-c2ccco2)c(C#N)c2nc3ccccc3n12,25,81*,-12,83*,89
CC1CCN(c2ncnc3c2cnn3-c2ccccc2)CC1,5,49,-6,32*,74
O=C(NCC(=O)N(CCc1ccccc1)C(C(=O)NC1CCCC1)c1cccnc1)c1ccco1 (configuration not stated),4,-1,1,10,-19*
Cc1ccc(C(=O)N2CCN3C(=O)c4ccccc4C23c2ccc(Cl)cc2)cc1 (configuration not stated),21,/,-9,39*,/
COc1ccccc1-c1noc(-c2ccccc2C(=O)Nc2ccccc2)n1,7,-23,-22,27,88
OC(Cn1cncn1)(c1ccccc1)c1ccccc1,103*,/,4,91*,/
O=C(CN1C(=O)NC2(CCCCCCC2)C1=O)NC(=O)NCc1ccco1,8,16,8,38*,80
O=C(CN1CCC(C(O)(c2ccccc2)c2ccccc2)CC1)Nc1ccccc1,15,/,8,-3,/
CC(=O)c1cccc(NC(=O)C2CCN(S(=O)(=O)c3c(C)n[nH]c3C)CC2)c1,1,-3,-1,0,114
COc1ccccc1N1CCN(C(=O)Cc2cccs2)CC1,-1,1,3,38*,120
Cc1c(C#N)c2ccccc2n1CC(=O)N1CCc2ccccc2C1,/,11,/,/,92
CCOc1cc(S(=O)(=O)NCCc2ccccc2C)c(OCC)cc1-n1cnnn1,0,39,-16,8,81
Clc1ccc(OCc2nc(-c3ccccn3)no2)c(Br)c1,-1,14,1,31*,103
CCC(C)Oc1nc2ccccc2nc1NS(=O)(=O)c1ccccc1 (configuration not stated),-5,/,-1,31*,/
C=CCC(NCc1ccco1)c1ccc(OC)cc1OC (configuration not stated),-3,-15,-3,-4,128
Cc1cc2c3nonc3ccc2n1-c1ccccc1,5,5,0,35*,105
COCCN(CCOC)Cc1c(C)[nH]c2ccccc2c1=O,1,-2,3,-6,123
CCOC(=O)C1=C(CC)Nc2ccccc2N=C1NC(=O)c1cc(S(=O)(=O)N(C)C)ccc1Cl,-5,/,-9,-1,/
O=C(Nc1ccc2oc(=O)ccc2c1)c1cccnc1Cl,32*,/,2,2,/
SMILES,PostGolgi yeast,Ecoli tolC,Ecoli WT expand,PostGolgi ctrl,Her2 expr inh
O=C(c1n[nH]c(=O)c2ccccc12)N1CCN(C2c3ccccc3-c3ccccc32)CC1,12,21,-6,33*,103
Cc1oc(-c2ccccc2F)nc1CS(=O)(=O)CC(=O)N1CCc2ccccc21,-6,-5,-3,10,53
CC1Cc2nc(SCC(N)=O)n(Cc3ccccc3)c(=O)c2S1 (configuration not stated),/,-2,/,/,108
Cc1csc(NC(=O)c2cccn2C)n1,-4,/,0,31*,/
Cc1noc(/C=C/c2ccco2)c1S(=O)(=O)N1CCC(C(=O)N2CCc3ccccc3C2)CC1,1,10,-20,39*,94
CCc1nc(SCC(=O)Nc2cccc(C(F)(F)F)c2)c2c(=O)n(C)c(=O)n(C)c2n1,-1,2,-9,2,66
O=C(CSc1nc2ccccc2c(=O)n1Cc1ccco1)c1ccccc1,-4,31,-11,31*,67
CC(=O)/C=C\c1cn(-c2ncc(C(F)(F)F)cc2Cl)c2ccccc12,-8,/,9,23,/
O=C1C2C3C=CC(C3)C2C(=O)N1/N=C/c1cn(Cc2ccccc2)c2ccccc12 (configuration not stated),5,/,-6,32*,/
O=C(Oc1ccc(Cl)c2cccnc12)N1CCOCC1,12,-15,-2,15,1.0*
CCn1cc(C(=O)NCc2cccc(F)c2)c(=O)c2cc(F)c(N3CCN(C(=O)c4ccco4)CC3)cc21,-4,/,91*,14,/
Cc1nc2ccccc2c2oc(C(=O)N3CCc4ccccc4C3)cc12,-10,33,-6,35*,58
CCC(C)NC(=O)CCC(=O)Nc1ccc2nc(N3CCOCC3)cc(C)c2c1 (configuration not stated),4,0,0,5,104
CCCC(c1nnnn1C1CCCCC1)N1CCN(c2ncccn2)CC1 (configuration not stated),1,3,-6,37*,144
COc1ccc(OCCSc2ncccn2)cc1,-4,-18,3,33*,85
Cn1c(-c2ccc3c(c2)OCO3)cnc1NCc1ccccc1,7,-20,15,9,54
CCN(CC)CC(=O)Nc1cc(C)c2c(=O)oc3ccccc3c2n1,/,-4,/,/,79
Cc1ccc(NS(=O)(=O)c2cccc(C(=O)n3ncc(C#N)c3N)c2)c(C)c1,-1,-26,8,15,105
O=C(c1cccs1)N1CCN=C1SCc1cccnc1,6,-18,-11,31*,96
COc1ccccc1CNc1nc2nc(C)cc(=O)n2[nH]1,9,-7,1,-2,93
O=C1c2cccc3c(Nc4ccccc4Cl)c([N+](=O)[O-])cc(c23)C(=O)N1CCO,45*,/,0,17,/
Fc1ccc(-c2cc(C(F)(F)F)nc(NCC3CCCO3)n2)cc1 (configuration not stated),-4,100*,0,5,86
O=C(NCCc1csc(-c2ccccc2)n1)c1ccc(Br)o1,-6,/,6,35*,/
